This is an account of results in ChEMBL document CHEMBL1124214, “Synthesis, binding studies, and structure-activity relationships of 1-aryl-and 2-aryl[1]benzopyranopyrazol-4-ones, central benzodiazepine receptor ligands” (J Med Chem, 1988).

One assay addresses GABA-A receptor; anion channel. Put plainly: Inhibition of [3H]flunitrazepam binding to benzodiazepine receptor in bovine brain membrane. It is filed as cell membranes, Bos taurus. The method in brief:
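Bovine brain membranes (0.4-0.5 mg protein) incubated in triplicate with 0.6 nM [3H]flunitrazepam, 90 min at 0 °C, 50 mM Tris-HCl; compounds in EtOH unless noted. Rapid GF/B filtration, buffer wash, scintillation counting; nonspecific binding with 10 μM diazepam. IC50 from log-probit plots, mean ± SEM of seven determinations.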
Turning to `Cc1nn(-c2ccc(Cl)cc2)c2c1c(=O)oc1ccccc12`, the IC50 was 750 nM. This lies in the sub-micromolar range. Compound `Cc1nn(-c2ccc(N)cc2)c2c1c(=O)oc1ccccc12` gave an IC50 of 1300 nM. Compound `Cc1cccc(-n2nc3c(c2C)c(=O)oc2ccccc23)c1` gave an IC50 of 3000 nM.

In turn, `Cc1nn(-c2ccccc2)c2c1c(=O)oc1ccccc12` had an IC50 of 300 nM. Against the preceding compound, the IC50 is about 10-fold lower.

On to `COc1ccc(-n2nc(C)c3c(=O)oc4ccccc4c32)cc1`, for which the IC50 is 700 nM. Against the preceding compound, the IC50 is about 2.3-fold higher. `Cc1cc(C)cc(-n2nc(C)c3c(=O)oc4ccccc4c32)c1`: the IC50 worked out at 65 nM.

As for `Cc1ccccc1-n1nc(C)c2c(=O)oc3ccccc3c21`, the concentration for half-maximal inhibition (IC50) was 30000 nM.

`Cc1nn(-c2ccccc2[N+](=O)[O-])c2c1c(=O)oc1ccccc12` gave an IC50 of 43000 nM. This IC50 and that of the compound before are within 1.5-fold of each other. Still for that read-out and setting: as for `Cc1ccc(-n2nc(C)c3c(=O)oc4ccccc4c32)cc1`, the figure is 2000 nM. Turning to `CNC1=Nc2ccc(Cl)cc2C(c2ccccc2)=[N+]([O-])C1` [CHLORDIAZEPOXIDE], the IC50 came to 790 nM. Take `Cc1c2c(=O)oc3ccccc3c2nn1-c1cccc(Br)c1`: the IC50 was determined as 25000 nM. On the same count and under the same terms, the same measure for `CN1C(=O)CN=C(c2ccccc2)c2cc(Cl)ccc21` [DIAZEPAM]: 25 nM; for `Cc1nn(-c2cccc([N+](=O)[O-])c2)c2c1c(=O)oc1ccccc12`: 320 nM; for `O=c1oc2ccccc2c2c1c(-c1ccccc1)nn2-c1ccccc1`: 16000 nM. The same measure, in the same setting: as for `COc1cccc(-n2nc3c(c2C)c(=O)oc2ccccc23)c1`, the figure is 5000 nM; as for `Cc1c2c(=O)oc3ccccc3c2nn1-c1ccccc1`, 3100 nM. As for `Cc1nn(-c2cccc(N)c2)c2c1c(=O)oc1ccccc12`, the IC50 came to 3400 nM. As for `Cc1nn(-c2cccc(Br)c2)c2c1c(=O)oc1ccccc12`, the IC50 was found to be 100 nM. The compound `COc1cccc(-n2nc(C)c3c(=O)oc4ccccc4c32)c1` registered an IC50 of 750 nM. Consider `Cc1nn(-c2ccccc2Cl)c2c1c(=O)oc1ccccc12`, for which the IC50 came out at 16000 nM. This IC50 lies about 21-fold higher than the previous one. On the same count and under the same terms, as for `Cc1cccc(-n2nc(C)c3c(=O)oc4ccccc4c32)c1`, the figure is 280 nM; as for `Cc1nn(-c2ccccc2N)c2c1c(=O)oc1ccccc12`, 630 nM; as for `Cc1nn(-c2ccc([N+](=O)[O-])cc2)c2c1c(=O)oc1ccccc12`, 1000 nM.

The compound `COc1ccccc1-n1nc(C)c2c(=O)oc3ccccc3c21` yielded an IC50 of 8000 nM.

Compound `Cc1nn(-c2cccc(Cl)c2)c2c1c(=O)oc1ccccc12` yielded an IC50 of 90 nM. Compared with the last compound, the IC50 is about 89-fold lower.

For the next assay, the species on record is Bos taurus. In words: Percentage inhibition of [3H]flunitrazepam binding to benzodiazepine receptor of bovine brain membrane at 34 uM. The method in brief:
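Specific [3H]flunitrazepam binding (0.6 nM) to bovine brain membranes, 90 min at 0 °C in 50 mM Tris-HCl, triplicate incubations; test compound at 34 μM, EtOH vehicle unless noted. Filtration through GF/B, scintillation counting; 10 μM diazepam defines nonspecific binding. Percent inhibition as mean ± SEM of five determinations.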
Take `O=c1oc2ccccc2c2c1c(-c1ccccc1)nn2-c1ccccc1`: the inhibition came to 34%. On to `Cc1nn(-c2ccccc2Cl)c2c1c(=O)oc1ccccc12`, for which the inhibition amounted to 34%.

For orientation: IC50 means the point on the concentration scale where inhibition reaches its midpoint. Low values mean greater potency, high ones weaker potency. The term inhibition denotes the percentage by which the read-out fell short of the control.
